The text below walks through data of ChEMBL document CHEMBL1275349 (J Med Chem, 2010).

Structures are written as SMILES. Activity calls are given as the source filed them. No cut-off for these calls is given here.

A short description of experiment [1]: Displacement of [32P]NAADP from NAADP receptor in sea urchin microsomes after 90 mins by liquid scintillation counting. The arrangement: species or system Strongylocentrotus purpuratus, Microsome. An outline of the steps:
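Competition binding in sea urchin egg homogenate: 0.2 nM [32P]NAADP plus seven competitor concentrations, incubated together 90 min at 4 °C, in triplicate. Filtered, washed, filter-bound radioactivity counted by liquid scintillation.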

Experiment [2] deals with Strongylocentrotus purpuratus. The experiment is described as follows: Binding affinity to NAADP receptor in sea urchin microsomes assessed as fold increase in IC50 for displacement of [32P]NAADP from receptor relative to NAADP. The conditions noted are these: Microsome. Summed up:
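Competition binding in sea urchin egg homogenate: 0.2 nM [32P]NAADP plus seven competitor concentrations, incubated together 90 min at 4 °C, in triplicate. Filtered, washed, filter-bound radioactivity counted by liquid scintillation. IC50 from fitted curves over ≥3 experiments; fold value is relative to NAADP IC50.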

A short description of experiment [3]: (§1) Agonist activity at NAADP receptor in sea urchin egg homogenate assessed as induction of Ca2+ release by Fluo-3 staining based fluorimetric assay. It is filed as functional, Strongylocentrotus purpuratus.
The subject of experiment [4] is Strongylocentrotus purpuratus. The experiment is described as follows: Agonist activity at NAADP receptor in sea urchin egg homogenate assessed as fold increase in EC50 for induction of Ca2+ release relative to NAADP. Format: functional, tissue-based.
The test system of experiment [5] is Strongylocentrotus purpuratus. The experiment is described as follows: Agonist activity at NAADP receptor in sea urchin egg homogenate assessed as desensitization of NAADP-induced Ca2+ release at => 1 nM treated for 9 mins before NAADP challenge by Fluo-3 staining based fluorimetric assay. Format: functional, tissue-based. An outline of the steps:
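Strongylocentrotus purpuratus egg homogenate (1.25% v/v) diluted in intracellular medium: 250 mM potassium gluconate pH 7.2, 0.5 mM ATP, 4 mM […], creatinine kinase, 3 μM Fluo-3; 17 °C. Ca2+ release read as fluorescence (ex 490/em 535 nm); EC50 from plateau maximum vs concentration, mean of ≥3 determinations. For desensitization, 9 min pretreatment, then 1 μM NAADP challenge; mean±SEM, n = 3.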

The subject of experiment [6] is Strongylocentrotus purpuratus. The experiment is described as §1. It is filed as functional.
The test system of experiment [7] is Strongylocentrotus purpuratus. The experiment is described as follows: Agonist activity at NAADP receptor in sea urchin egg homogenate assessed as induction of Ca2+ release at 2 nM by Fluo-3 staining based fluorimetric assay. Format: functional, tissue-based.

What is called IC50 is the concentration at which inhibition is half-maximal. A word on the EC50: it is the concentration giving half of the maximal effect. In turn, `[N-]=[N+]=Nc1cc(C(=O)[O-])c[n+]([C@H]2O[C@@H](COP(=O)(O)OP(=O)(O)OC[C@H]3O[C@@H](n4cnc5c(N)ncnc54)[C@H](OP(=O)(O)O)[C@@H]3O)[C@H](O)[C@@H]2O)c1` yielded an IC50 in experiment [1] of 0.018 µM. For the same compound, the results for the fold change (FC) in experiment [2] and in experiment [4] were 11 and 90, respectively. Moreover, the EC50 in experiment [3] was 1.69 µM. In experiment [5], the outcome was Active.
The corresponding values for `Nc1ncnc2c1ncn2[C@@H]1O[C@H](COP(=O)(O)OP(=O)(O)OC[C@@H]2O[C@H]([n+]3cc(C(=O)[O-])cc(C(=O)O)c3)[C@@H](O)[C@H]2O)[C@@H](O)[C@H]1OP(=O)(O)O` are greater than 100 µM, greater than 60000, greater than 50000, greater than 1000 µM and “Active”.
For the compound `Nc1ncnc2c1ncn2[C@@H]1O[C@H](COP(=O)(O)OP(=O)(O)OC[C@@H]2O[C@H]([n+]3cccc(C(=O)[O-])c3)[C@@H](O)[C@H]2O)[C@@H](O)[C@H]1OP(=O)(O)O`, in experiment [6], the Activity result is “Dose-dependent effect”.
`Cc1cc[n+]([C@H]2O[C@@H](COP(=O)(O)OP(=O)(O)OC[C@H]3O[C@@H](n4cnc5c(N)ncnc54)[C@H](OP(=O)(O)O)[C@@H]3O)[C@H](O)[C@@H]2O)cc1C(=O)[O-]` yielded an IC50 in experiment [1] of 0.149 µM. Further, the fold change (FC) in experiment [2] was found to be 93; in experiment [4], 2200. In addition, the Activity result in experiment [6] is “Dose-dependent effect”. In experiment [3], the EC50 is 42.2 µM. In addition, the result in experiment [5] was Active.
`CCc1cc(C(=O)[O-])c[n+]([C@H]2O[C@@H](COP(=O)(O)OP(=O)(O)OC[C@H]3O[C@@H](n4cnc5c(N)ncnc54)[C@H](OP(=O)(O)O)[C@@H]3O)[C@H](O)[C@@H]2O)c1`: the IC50 in experiment [1] amounted to 0.037 µM. Also, the fold change (FC) in experiment [2] was 23; in experiment [4], 18. For the same compound, the EC50 in experiment [3] came to 0.352 µM. In experiment [5], the result was Active.
The like results for `Nc1ncnc2c1ncn2[C@@H]1O[C@H](COP(=O)(O)OP(=O)(O)OC[C@@H]2O[C@H]([n+]3ccc(-c4ccccc4)c(C(=O)[O-])c3)[C@@H](O)[C@H]2O)[C@@H](O)[C@H]1OP(=O)(O)O` were, in that order, 0.859 µM, 540, greater than 50000, greater than 1000 µM and “Active”.
With `Nc1cc[n+]([C@H]2O[C@@H](COP(=O)(O)OP(=O)(O)OC[C@H]3O[C@@H](n4cnc5c(N)ncnc54)[C@H](OP(=O)(O)O)[C@@H]3O)[C@H](O)[C@@H]2O)cc1C(=O)[O-]`, in experiment [1], the IC50 was 0.141 µM. The fold change (FC) in experiment [2] worked out at 88; in experiment [4] it was 235. In experiment [3], the EC50 was determined as 4.41 µM. Besides, the result in experiment [5] was Active.
In the case of `Nc1cc(C(=O)[O-])c[n+]([C@H]2O[C@@H](COP(=O)(O)OP(=O)(O)OC[C@H]3O[C@@H](n4cnc5c(N)ncnc54)[C@H](OP(=O)(O)O)[C@@H]3O)[C@H](O)[C@@H]2O)c1`, the outcome in experiment [7] and in experiment [5] was Active. For the same compound, the IC50 in experiment [1] came to 0.0017 µM. Besides, the fold change (FC) in experiment [2] turned out to be 1.1; in experiment [4], 1.5. In addition, the Activity result in experiment [6] was “Dose-dependent effect”. Besides, in experiment [3], the EC50 was determined as 0.0274 µM.
`CCCCc1cc[n+]([C@H]2O[C@@H](COP(=O)(O)OP(=O)(O)OC[C@H]3O[C@@H](n4cnc5c(N)ncnc54)[C@H](OP(=O)(O)O)[C@@H]3O)[C@H](O)[C@@H]2O)cc1C(=O)[O-]` returned an IC50 in experiment [1] of 0.465 µM. In addition, the results for the fold change (FC) in experiment [2] and in experiment [4] were 303 and greater than 50000, respectively. Also, the EC50 in experiment [3] was greater than 1000 µM. For the same compound, the result in experiment [5] was Active.
With `Cc1cc(C(=O)[O-])c[n+]([C@H]2O[C@@H](COP(=O)(O)OP(=O)(O)OC[C@H]3O[C@@H](n4cnc5c(N)ncnc54)[C@H](OP(=O)(O)O)[C@@H]3O)[C@H](O)[C@@H]2O)c1`, the result in experiment [7] and in experiment [5] was Active. Moreover, in experiment [1], the IC50 was 0.0019 µM. For the same compound, the fold change (FC) is 1.2 in experiment [2] and 2.3 in experiment [4]. The Activity entry in experiment [6] was “Dose-dependent effect”. For the same compound, the EC50 in experiment [3] was found to be 0.043 µM.
